Key:
[1] = tested on: MRC5; assay: In Vitro cytotoxicity on MRC-5 cells; type: functional; conditions: Homo sapiens
How it was run: (§1)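 MRC-5 human diploid embryonic lung cells seeded at 5 000/well, washed after 24 h, then given 2-fold drug dilutions (25, 12.5, 6.25, 3.13 µM) in RPMI + 5% FCS, final DMSO below 0.5%. Incubated 7 days at 37 °C, 5% CO2. MTT colorimetric read-out, scored as % reduction of absorbance at 540 nm versus untreated controls.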

[2] = tested on: Trypanosoma brucei; assay: In Vitro inhibition concentration against Trypomastigote form of Trypanosoma brucei; type: functional, organism-based
How it was run: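 Bloodstream-form trypomastigotes were grown in HMI-9 medium. 10 000 parasites per well were incubated with drug at 12.5, 6.25, 3.13 and 1.56 µM for 4 days, and parasite multiplication was assessed.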

[3] = tested on: Leishmania infantum; assay: Percentage of activity against Leishmania infantum at 6.25 uM; Toxic upon mouse primary peritoneal macrophages; type: functional, organism-based
How it was run: (§2)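 Starch-stimulated mouse peritoneal macrophages, 30 000/well, infected after 24 h with spleen-derived L. infantum amastigotes (10:1) together with 2-fold drug dilutions (12.5–1.56 µM). Incubated 7 days at 37 °C, 5% CO2. Wright-stained slides scored microscopically as % reduction of total parasite load or of infected macrophages. Uninfected treated cultures judged microscopically for macrophage toxicity.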

[4] = tested on: Leishmania infantum; assay: Percentage of activity against Leishmania infantum at 1.56 uM; type: functional; how it was run: as §2
[5] = tested on: Leishmania infantum; assay: Percentage of activity against Leishmania infantum at 12.5 uM Concentration; Toxic upon mouse primary peritoneal macrophages; type: functional, organism-based; how it was run: as §2
[6] = tested on: Leishmania infantum; assay: Percentage of activity against Leishmania infantum at 3.13 uM; type: functional; how it was run: as §2
[7] = tested on: MRC5; assay: Cytotoxicity on MRC-5 cells at 12.5 uM; type: functional; conditions: Homo sapiens; how it was run: as §1
[8] = tested on: MRC5; assay: Cytotoxicity on MRC-5 cells at 25 uM; type: functional; conditions: Homo sapiens; how it was run: as §1
[9] = tested on: MRC5; assay: Cytotoxicity on MRC-5 cells at 3.13 uM; type: functional; conditions: Homo sapiens; how it was run: as §1
[10] = tested on: MRC5; assay: Cytotoxicity on MRC-5 cells at 6.25 uM; type: functional; conditions: Homo sapiens; how it was run: as §1
[11] = tested on: Plasmodium falciparum; assay: Parasite growth inhibition against Plasmodium falciparum W2; type: functional, organism-based
How it was run: (§3)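 Asynchronous cultures of each strain on human erythrocytes (0.5% parasitemia, 1% final hematocrit) were exposed to serially diluted drug for 24 h at 37 °C. Then 0.5 µCi [3H]hypoxanthine per well was added for 24 h. Incorporation was compared with a drug-free control on the same plate. IC50 was taken from the concentration-response curve as the mean of several independent experiments. DMSO was at most 0.1%.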

[12] = tested on: Plasmodium falciparum; assay: Parasite growth inhibition against Plasmodium falciparum F32A; type: functional, organism-based; how it was run: as §3
[13] = tested on: Plasmodium falciparum; assay: Parasite growth inhibition against Plasmodium falciparum FCM29; type: functional, organism-based; how it was run: as §3
[14] = tested on: Plasmodium falciparum; assay: Parasite growth inhibition against Plasmodium falciparum FCR3; type: functional, organism-based; how it was run: as §3
[15] = tested on: Plasmodium falciparum; assay: In vitro sensitivity for Plasmodium falciparum FcB1R; type: functional, organism-based
How it was run: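 Asynchronous P. falciparum cultures in human erythrocytes (0.5% parasitemia, 1% haematocrit) exposed to serially diluted drug for 24 h at 37 °C. [3H]hypoxanthine (0.5 µCi/well) then added for a further 24 h. Uptake compared with drug-free controls on the same plate. IC50 taken from the concentration–response curve, averaged over independent experiments. DMSO ≤0.1%.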

[16] = tested on: Plasmodium falciparum; assay: Parasite growth inhibition against Plasmodium falciparum GP1; type: functional, organism-based; how it was run: as §3
[17] = tested on: Plasmodium falciparum; assay: Growth inhibition against chloroquine-resistant Plasmodium falciparum K1; type: functional, organism-based; how it was run: as §3
[18] = tested on: Trypanosoma cruzi; assay: Percentage of activity against Trypanosoma cruzi at 1.56 uM; type: functional
How it was run: (§4)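 Mouse peritoneal macrophages, 30 000/well, infected after 24 h with about 100 000 T. cruzi trypomastigotes per well plus 2-fold drug dilutions (12.5–1.56 µM). Incubated 4 days at 37 °C, 5% CO2. Methanol-fixed, Giemsa-stained and scored microscopically as % reduction of total parasite load (free trypomastigotes plus intracellular amastigotes) versus untreated controls.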

[19] = tested on: Trypanosoma cruzi; assay: Percentage of activity against Trypanosoma cruzi at 12.5 uM; Toxic upon mouse primary peritoneal macrophages; type: functional, organism-based; how it was run: as §4
[20] = tested on: Trypanosoma cruzi; assay: Percentage of activity against Trypanosoma cruzi at 3.13 uM; type: functional; how it was run: as §4
[21] = tested on: Trypanosoma cruzi; assay: In Vitro evaluation for the percentage of activity towards Trypanosoma cruzi at 6.25 uM Concentration; Toxic upon mouse primary peritoneal macrophages; type: functional, organism-based; how it was run: as §4
[22] = tested on: Trypanosoma brucei; assay: Percentage of activity against Trypanosoma brucei at 6.25 uM; type: functional
How it was run: (§5)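 Bloodstream-form T. brucei in HMI-9 medium, 10 000 parasites/well, exposed to 12.5, 6.25, 3.13 and 1.56 µM drug for 4 days. Read-out is % inhibition of parasite multiplication. Macrophage toxicity judged on mouse primary peritoneal macrophages.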

[23] = tested on: Trypanosoma brucei; assay: Percentage of activity against Trypanosoma brucei at 1.56 uM; type: functional; how it was run: as §5
[24] = tested on: Trypanosoma brucei; assay: Percentage of activity against Trypanosoma brucei at 3.13 uM; type: functional; how it was run: as §5
[25] = tested on: Plasmodium falciparum; assay: Growth inhibition of chloroquine-sensitive Plasmodium falciparum 3D7
[26] = tested on: Plasmodium falciparum; assay: Parasite growth inhibition against Plasmodium falciparum K1; type: functional, organism-based; how it was run: as §3
[27] = tested on: Leishmania infantum; assay: In Vitro evaluation for the percentage of activity towards Leishmania infantum at 3.13 uM Concentration; Toxic upon mouse primary peritoneal macrophages; type: functional, organism-based; how it was run: as §2
[28] = tested on: Leishmania infantum; assay: In Vitro evaluation for the percentage of activity towards Leishmania infantum at 1.56 uM Concentration; Toxic upon mouse primary peritoneal macrophages; type: functional, organism-based; how it was run: as §2
[29] = tested on: Trypanosoma cruzi; assay: In Vitro evaluation for the percentage of activity towards Trypanosoma cruzi at 1.56 uM Concentration; Toxic upon mouse primary peritoneal macrophages; type: functional; how it was run: as §4
[30] = tested on: Trypanosoma cruzi; assay: In Vitro evaluation for the percentage of activity towards Trypanosoma cruzi at 3.13 uM Concentration; Toxic upon mouse primary peritoneal macrophages; type: functional, organism-based; how it was run: as §4
[31] = tested on: Trypanosoma brucei; assay: Percentage of activity against Trypanosoma brucei at 12.5 uM; type: functional; how it was run: as §5
[32] = tested on: Leishmania infantum; assay: Percentage of activity against Leishmania infantum 6.25 uM; type: functional; how it was run: as §2
[33] = tested on: Trypanosoma cruzi; assay: Percentage of activity against Trypanosoma cruzi at 6.25 uM Concentration; type: functional; how it was run: as §4
[34] = tested on: Leishmania infantum; assay: In Vitro evaluation for the percentage of activity towards Leishmania infantum at 12.5 uM Concentration; type: functional; how it was run: as §2
[35] = tested on: Trypanosoma cruzi; assay: Percentage of activity against Trypanosoma cruzi at 12.5 uM; type: functional; how it was run: as §4
[36] = tested on: Trypanosoma brucei; assay: In Vitro evaluation for the percentage of activity towards Trypanosoma brucei at 12.5 uM Concentration; Toxic upon mouse primary peritoneal macrophages; type: functional, organism-based; how it was run: as §5
[37] = tested on: Plasmodium falciparum; assay: Inhibition of Plasmodium falciparum 3D7
[38] = tested on: Plasmodium falciparum; assay: Inhibition of Plasmodium falciparum W2
[39] = tested on: Plasmodium falciparum; assay: Inhibition of Plasmodium falciparum FCR3
[40] = tested on: Plasmodium falciparum; assay: Inhibition of Plasmodium falciparum F32A

Compound	Cytotoxicity [3]	Antileishmanial activity (% reduction of parasite load) [4]	Cytotoxicity [5]	Percent antileishmanial activity (reduction of parasite load) [6]	cytotoxicity at 12.5 µM [7]	cytotoxicity at 25 µM [8]	cytotoxicity at 3.13 µM [9]	cytotoxicity at 6.25 µM [10]	IC50 [11]	IC50 [12]	IC50 [13]	IC50 [15]	IC50 [16]	Parasite load reduction [18]	Cytotoxicity [19]	Reduction of T. cruzi parasite load [20]	Cytotoxicity [21]	Inhibition of parasite multiplication [22]	Percent inhibition of parasite multiplication [23]	Parasite growth inhibition [24]	other results
Nc1nc(N)nc(Nc2ccc([As]3SCC(CO)S3)cc2)n1 (centres undefined) [MELARSOPROL]	–	–	–	–	–	–	–	–	–	–	–	–	–	–	–	–	–	–	–	–	CC50 [1]: 12.5 µM; IC50 [2]: 0.2 µM
COc1ccc2nc3cc(Cl)ccc3c(NCCCN(CCCNc3c4ccc(Cl)cc4nc4ccc(OC)cc34)C(=O)C(CC(C)C)NC(=O)OC(C)(C)C)c2c1 (centres undefined)	Toxic	90%	Toxic	95%	49%	55%	42%	47%	0.015 µM	0.052 µM	0.013 µM	0.027 µM	0.063 µM	40%	Toxic	80%	Toxic	100%	100%	100%	IC50 [14]: 0.017 µM; IC50 [17]: 0.014 µM; IC50 [25]: 0.048 µM
COc1ccc2nc3cc(Cl)ccc3c(NCCCN(CCCNc3c4ccc(Cl)cc4nc4ccc(OC)cc34)C(=O)C(NC(=O)OC(C)(C)C)C(C)C)c2c1 (centres undefined)	Toxic	95%	Toxic	99%	59%	60%	43%	54%	0.04 µM	0.057 µM	0.016 µM	0.025 µM	0.083 µM	70%	Toxic	90%	Toxic	100%	100%	100%	IC50 [14]: 0.022 µM; IC50 [26]: 0.036 µM; IC50 [25]: 0.049 µM
COc1ccc2nc3cc(Cl)ccc3c(NCCCN(CCCNc3c4ccc(Cl)cc4nc4ccc(OC)cc34)C(=O)[C@@H](C)NC(=O)OC(C)(C)C)c2c1	Toxic	95%	Toxic	99%	84%	100%	81%	84%	0.018 µM	0.089 µM	0.011 µM	0.033 µM	0.066 µM	60%	Toxic	95%	Toxic	100%	100%	100%	IC50 [14]: 0.032 µM; IC50 [26]: 0.023 µM; IC50 [25]: 0.057 µM
COc1ccc2nc3cc(Cl)ccc3c(NCCNCCNc3c4ccc(Cl)cc4nc4ccc(OC)cc34)c2c1	Toxic	–	Toxic	–	100%	100%	100%	100%	–	–	–	0.063 µM	–	–	Toxic	–	Toxic	100%	100%	100%	Cytotoxicity [27]: Toxic; Cytotoxicity [28]: Toxic; Cytotoxicity [29]: Toxic; Cytotoxicity [30]: Toxic; Inhibition of parasite multiplication [31]: 100%
COc1ccc2nc3cc(Cl)ccc3c(NCCCN(CCCNc3c4ccc(Cl)cc4nc4ccc(OC)cc34)C(=O)C(C)NC(=O)OC(C)(C)C)c2c1 (centres undefined)	–	40%	Toxic	60%	100%	100%	0%	100%	0.01 µM	0.066 µM	0.011 µM	0.031 µM	0.035 µM	0%	Toxic	40%	–	100%	100%	100%	Antileishmanial activity (% reduction of parasite load) [32]: 95%; IC50 [26]: 0.012 µM; Reduction of T. cruzi parasite load [33]: 90%; Inhibition of parasite multiplication [31]: 100%; IC50 [25]: 0.022 µM
COc1ccc2nc3cc(Cl)ccc3c(NCCCN3CCN(CCCNc4c5ccc(Cl)cc5nc5ccc(OC)cc45)CC3)c2c1	–	0%	–	0%	0%	0%	0%	0%	0.012 µM	0.008 µM	0.013 µM	0.017 µM	0.011 µM	–	–	0%	–	90%	60%	80%	Antileishmanial activity (% reduction of parasite load) [32]: 0%; Percent inhibition of Leishmania infantum [34]: 0%; IC50 [14]: 0.018 µM; IC50 [26]: 0.016 µM; T. cruzi parasite load reduction [35]: 0%; Reduction of T. cruzi parasite load [33]: 0%; Inhibition of parasite multiplication [31]: 100%; IC50 [25]: 0.013 µM
COc1ccc2nc3cc(Cl)ccc3c(NCCCN(CCCNc3c4ccc(Cl)cc4nc4ccc(OC)cc34)C(=O)CCN3CCCC3)c2c1	Toxic	–	Toxic	–	65%	76%	37%	39%	–	–	–	0.091 µM	–	0%	Toxic	–	Toxic	100%	100%	100%	Cytotoxicity [27]: Toxic; Cytotoxicity [28]: Toxic; Cytotoxicity [30]: Toxic; Cytotoxicity [36]: Toxic
OC(c1cc(C(F)(F)F)nc2c(C(F)(F)F)cccc12)C1CCCCN1 (centres undefined) [MEFLOQUINE]	–	–	–	–	–	–	–	–	–	–	–	0.0069 µM	–	–	–	–	–	–	–	–	IC50 [37]: 0.04 µM; IC50 [38]: 0.03 µM; IC50 [39]: 0.036 µM; IC50 [40]: 0.062 µM
COc1ccc2nc3cc(Cl)ccc3c(NCCCCNCCCNc3c4ccc(Cl)cc4nc4ccc(OC)cc34)c2c1	Toxic	–	Toxic	–	100%	100%	100%	100%	–	–	–	0.061 µM	–	–	Toxic	–	Toxic	100%	100%	100%	Cytotoxicity [27]: Toxic; Cytotoxicity [28]: Toxic; Cytotoxicity [29]: Toxic; Cytotoxicity [30]: Toxic; Inhibition of parasite multiplication [31]: 100%
O=C(Cn1ccnc1[N+](=O)[O-])NCc1ccccc1 [BENZNIDAZOLE]	–	–	–	–	–	–	–	–	–	–	–	–	–	–	–	–	–	–	–	–	CC50 [1]: > 50 µM
